Laboratory results from ChEMBL document CHEMBL3351467, “Ligand-free Pd-catalyzed C-N cross-coupling/cyclization strategy: an unprecedented access to 1-thienyl pyrroloquinoxalines for the new approach towards apoptosis” (Eur J Med Chem, 2014).
Calls of active or inactive are those of the source. The calls are words filed in the database; no cut-off is given here.

Columns and labels:
Danio rerio [1] = species: Danio rerio; test: Toxicity in Zebrafish embryo assessed as induction of changes in lower jaw region at 1 uM; format: organism-based; details: in vivo
Procedure, shortened: (§1)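 Embryos at 1 dpf dechorionated with 0.5 mg/ml pronase E and washed in E3. Exposed 6 per well to compound serially diluted in E3 with a final 0.1% DMSO, at 28.5 °C until 5 dpf. Embryos then washed, anaesthetised with 0.008% tricaine and scored blind for body shape, somites, notochord, tail, intestine, fins, brain, jaws, heart, liver and swim bladder. Phenobarbital (3 mM) served as positive control.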

Danio rerio [2] = species: Danio rerio; test: Induction of apoptosis in Zebrafish embryo at 3 to 30 uM incubated for 24 to 48 hrs by acridine orange based fluorescence microscopy; format: functional, organism-based
Procedure, shortened: (§2)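 Embryos dechorionated by hand at 24 hpf, 6 per well in two sets, in 0.1% DMSO. Compound added from serially diluted working stocks, kept at 28 °C for 24 h and 48 h. Washed three times in E3, stained 30 min with acridine orange ([…]) in E3, rinsed twice, then examined for apoptosis.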

Danio rerio [3] = species: Danio rerio; test: Toxicity in Zebrafish embryo assessed as induction of changes in brain region at 1 uM; format: organism-based; details: in vivo; procedure, shortened: as §1
Danio rerio [4] = species: Danio rerio; test: Teratogenicity in Zebrafish embryo incubated at 28.5 degC until 5 days post fertilization; format: ADME, organism-based; details: in vivo, 120 h; procedure, shortened: as §1
Danio rerio [5] = species: Danio rerio; test: Toxicity in Zebrafish embryo assessed as induction of changes in upper jaw region at 1 uM; format: organism-based; details: in vivo; procedure, shortened: as §1
Danio rerio [6] = species: Danio rerio; test: Hepatotoxicity in Zebrafish embryo at 28 degC until 7 days post fertilization; format: organism-based; details: in vivo, 168 h
Procedure, shortened: (§3)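 Larvae at 4 dpf exposed in 24-well plates, 6 per well in 0.1% DMSO, to final 1, 3, 10 and 30 concentrations, incubated at 28 °C until 7 dpf. Washed in E3 and anaesthetised with tricaine. Images scored for liver size, liver degeneration and yolk sac retention as percentages. Amiodarone served as positive control.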

Danio rerio [7] = species: Danio rerio; test: Toxicity in Zebrafish embryo assessed as induction of changes in intestine region at 1 uM; format: organism-based; details: in vivo; procedure, shortened: as §1
Danio rerio [8] = species: Danio rerio; test: Toxicity in Zebrafish embryo at 1 to 30 uM; format: organism-based; details: in vivo; procedure, shortened: as §1
Danio rerio [9] = species: Danio rerio; test: Toxicity in Zebrafish embryo assessed as induction of changes in heart region at 1 uM; format: organism-based; details: in vivo; procedure, shortened: as §1
Danio rerio [10] = species: Danio rerio; test: Toxicity in Zebrafish embryo assessed as induction of changes in swim bladder region at 1 uM; format: organism-based; details: in vivo; procedure, shortened: as §1
[11] = target: 3',5'-cyclic-AMP phosphodiesterase 4B (Homo sapiens) (UniProt Q07343); test: Inhibition of recombinant His-tagged PDE4B1 (unknown origin) expressed in Sf9 cells at 30 uM pre-incubated for 15 mins before cAMP substrate addition by luminescence assay
Sequence of 3',5'-cyclic-AMP phosphodiesterase 4B (Homo sapiens) (Q07343 whole entry): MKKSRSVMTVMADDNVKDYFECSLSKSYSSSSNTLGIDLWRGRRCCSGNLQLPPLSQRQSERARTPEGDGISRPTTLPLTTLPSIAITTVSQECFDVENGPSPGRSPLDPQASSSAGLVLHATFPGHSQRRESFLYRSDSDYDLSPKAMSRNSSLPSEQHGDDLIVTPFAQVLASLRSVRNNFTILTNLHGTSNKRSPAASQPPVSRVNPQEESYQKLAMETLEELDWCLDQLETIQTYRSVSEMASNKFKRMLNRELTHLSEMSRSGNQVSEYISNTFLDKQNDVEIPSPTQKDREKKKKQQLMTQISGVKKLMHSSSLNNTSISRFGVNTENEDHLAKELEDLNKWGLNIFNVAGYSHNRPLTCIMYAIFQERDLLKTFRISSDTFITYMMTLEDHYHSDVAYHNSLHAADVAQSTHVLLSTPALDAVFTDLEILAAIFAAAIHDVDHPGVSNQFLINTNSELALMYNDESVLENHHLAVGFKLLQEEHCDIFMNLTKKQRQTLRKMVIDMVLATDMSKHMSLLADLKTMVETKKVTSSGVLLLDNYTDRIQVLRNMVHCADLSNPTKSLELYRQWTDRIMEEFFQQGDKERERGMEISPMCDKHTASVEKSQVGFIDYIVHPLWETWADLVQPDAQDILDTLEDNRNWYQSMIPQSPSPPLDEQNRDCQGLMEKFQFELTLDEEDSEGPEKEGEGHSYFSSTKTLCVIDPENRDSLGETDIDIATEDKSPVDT
Procedure, shortened: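 PDE4B1 purified in house (10 ng) pre-incubated 15 min with compound or DMSO vehicle. cAMP substrate ([…]) added for 1 h, then reaction stopped and detection reagent applied 10 min in the dark. Luminescence (RLU) read. % inhibition = (RLU vehicle − RLU inhibitor)/RLU vehicle × 100.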

Danio rerio [12] = species: Danio rerio; test: Teratogenicity in Zebrafish embryo at 1 to 30 uM incubated at 28.5 degC until 5 days post fertilization; format: ADME, organism-based; details: in vivo, 120 h; procedure, shortened: as §1
Danio rerio [13] = species: Danio rerio; test: Induction of apoptosis in Zebrafish embryo incubated for 24 to 48 hrs by acridine orange based fluorescence microscopy; format: functional, organism-based; procedure, shortened: as §2
Danio rerio [14] = species: Danio rerio; test: Toxicity in Zebrafish embryo assessed as induction of changes in somites at 1 uM; format: organism-based; details: in vivo; procedure, shortened: as §1
Danio rerio [15] = species: Danio rerio; test: Hepatotoxicity in Zebrafish embryo at 30 uM incubated at 28 degC until 7 days post fertilization; format: organism-based; details: in vivo, 168 h; procedure, shortened: as §3
Danio rerio [16] = species: Danio rerio; test: Toxicity in Zebrafish embryo assessed as induction of changes in body shape at 1 uM; format: organism-based; details: in vivo; procedure, shortened: as §1
Danio rerio [17] = species: Danio rerio; test: Toxicity in Zebrafish embryo assessed as induction of changes in notochords at 1 uM; format: organism-based, Notochord; details: in vivo; procedure, shortened: as §1
Danio rerio [18] = species: Danio rerio; test: Induction of apoptosis in Zebrafish embryo at 1 uM incubated for 24 to 48 hrs by acridine orange based fluorescence microscopy; format: functional, organism-based; procedure, shortened: as §2
Danio rerio [19] = species: Danio rerio; test: Hepatotoxicity in Zebrafish embryo at 1 to 10 uM incubated at 28 degC until 7 days post fertilization; format: organism-based; details: in vivo, 168 h; procedure, shortened: as §3
Danio rerio [20] = species: Danio rerio; test: Toxicity in Zebrafish embryo assessed as induction of changes in tail region at 1 uM; format: organism-based; details: in vivo; procedure, shortened: as §1
Danio rerio [21] = species: Danio rerio; test: Toxicity in Zebrafish embryo assessed as induction of changes in liver region at 1 uM; format: organism-based; details: in vivo; procedure, shortened: as §1
[22] = Therapeutic index, ratio of NOAEL in Zebrafish embryos to apoptotic EC50 in Zebrafish embryos; format: organism-based, Danio rerio; details: read-out: TI
Danio rerio [23] = species: Danio rerio; test: Toxicity in Zebrafish embryo assessed as induction of changes in fins region at 1 uM; format: organism-based; details: in vivo; procedure, shortened: as §1
Danio rerio [24] = species: Danio rerio; test: Teratogenicity in Zebrafish embryo assessed as live embryo level at 1 uM incubated at 28.5 degC until 5 days post fertilization; format: ADME, organism-based; details: in vivo, 120 h; procedure, shortened: as §1
Danio rerio [25] = species: Danio rerio; test: Hepatotoxicity in Zebrafish embryo at 3 uM incubated at 28 degC until 7 days post fertilization; format: organism-based; details: in vivo, 168 h; procedure, shortened: as §3
Danio rerio [26] = species: Danio rerio; test: Teratogenicity in Zebrafish embryo at 10 to 30 uM incubated at 28.5 degC until 5 days post fertilization; format: ADME, organism-based; details: in vivo, 120 h; procedure, shortened: as §1
Danio rerio [27] = species: Danio rerio; test: Teratogenicity in Zebrafish embryo assessed as induction of morphological deformities at swim bladder at 1 uM incubated at 28.5 degC until 5 days post fertilization; format: toxicity, organism-based; details: in vivo, 120 h; procedure, shortened: as §1
Danio rerio [28] = species: Danio rerio; test: Induction of apoptosis in Zebrafish embryo up to 3 uM incubated for 24 to 48 hrs by acridine orange based fluorescence microscopy; format: functional, organism-based; procedure, shortened: as §2
Danio rerio [29] = species: Danio rerio; test: Teratogenicity in Zebrafish embryo assessed as induction of morphological deformities at lower jaw at 1 uM incubated at 28.5 degC until 5 days post fertilization; format: organism-based; details: in vivo, 120 h; procedure, shortened: as §1
Danio rerio [30] = species: Danio rerio; test: Hepatotoxicity in Zebrafish embryo at 1 uM incubated at 28 degC until 7 days post fertilization; format: organism-based; details: in vivo, 168 h; procedure, shortened: as §3
Danio rerio [31] = species: Danio rerio; test: Induction of cell death in Zebrafish embryo at 10 to 30 uM incubated for 24 to 48 hrs by acridine orange based fluorescence microscopy; format: functional, organism-based; procedure, shortened: as §2
[32] = Teratogenicity in Zebrafish embryo assessed as live embryo level at 3 uM incubated at 28.5 degC until 5 days post fertilization; format: ADME, organism-based, Danio rerio; details: zebrafish embryos, read-out: Activity
Procedure, shortened: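 Zebrafish embryos collected at 1 dpf, staged, dechorionated with 0.5 mg/ml pronase E and washed in E3 medium. Compound serially diluted in E3 with 0.1% DMSO final. Six embryos per well, exposed at 28.5 °C until 5 dpf, then washed, anaesthetised with 0.008% tricaine and scored for morphology (body shape, somites, notochord, tail, intestine, fins, brain, jaws, heart, liver, swim bladder). Blinded; phenobarbital 3 mM positive control.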

Danio rerio [33] = species: Danio rerio; test: Hepatotoxicity in Zebrafish embryo assessed as induction of embryo mortality at 10 to 30 uM incubated at 28 degC until 7 days post fertilization; format: organism-based; details: in vivo, 168 h
Procedure, shortened: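 Zebrafish embryos at 4 dpf, six per well in 0.1% DMSO, exposed to final compound concentrations of 1, 3, 10 and 30 at 28 °C until 7 dpf. Embryos then washed in E3 medium, anaesthetised with tricaine and imaged; liver size, liver degeneration and yolk sac retention quantified as percentages. Amiodarone served as positive control; evaluation blinded.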

Danio rerio [34] = species: Danio rerio; test: Teratogenicity in Zebrafish embryo assessed as induction of morphological deformities at 3 uM incubated at 28.5 degC until 5 days post fertilization; format: organism-based; details: in vivo, 120 h; procedure, shortened: as §1

Row | Structure (SMILES) | Activity (Danio rerio [1]) | Activity (Danio rerio [3]) | NOAEL (Danio rerio [4]) [µM] | Activity (Danio rerio [5]) | Activity (Danio rerio [7]) | MTC (Danio rerio [8]) [µM] | NOAEL (Danio rerio [8]) [µM] | Activity (Danio rerio [9]) | Activity (Danio rerio [10]) | inhibition [11] [%] | EC50 (Danio rerio [13]) [µM] | Activity (Danio rerio [14]) | Activity (Danio rerio [16]) | Activity (Danio rerio [17]) | Activity (Danio rerio [20]) | Activity (Danio rerio [21]) | selectivity ratio [22] | Activity (Danio rerio [23]) | other results
1 | CCOC(=O)c1c(-c2ccccc2)csc1-n1c(-c2ccc(C)cc2)cc2nc3ccccc3nc21 | Toxic | Non-toxic | 3 | Non-toxic | Non-toxic | 1 | 3 | Non-toxic | Non-toxic | 78 | 1.83 | Non-toxic | Non-toxic | Non-toxic | Non-toxic | Non-toxic | 1.64 | Non-toxic | Activity (Danio rerio [2]): Active; NOAEL (Danio rerio [6]): 10 µM; Activity (Danio rerio [12]): Non-toxic; Activity (Danio rerio [15]): Toxic; Activity (Danio rerio [18]): inactive; Activity (Danio rerio [19]): Non-toxic
2 | CCOC(=O)c1c(-n2c(-c3ccccc3)cc3nccnc32)sc2c1CCC2 | Toxic | Non-toxic | 1 | Non-toxic | Non-toxic | 1 | < 1 | Non-toxic | Toxic | 62 | 1.73 | Toxic | Non-toxic | Non-toxic | Non-toxic | Toxic | 0.577 | Non-toxic | Activity (Danio rerio [24]): Non-toxic; Activity (Danio rerio [25]): Toxic; Activity (Danio rerio [26]): Toxic; LD (Danio rerio [8]): 10 µM; Activity (Danio rerio [27]): Toxic; Activity (Danio rerio [28]): Active; Activity (Danio rerio [29]): Toxic; Activity (Danio rerio [30]): Non-toxic; Activity (Danio rerio [31]): Active; survival at 120 h, 3 µM [32]: 50%; Activity (Danio rerio [33]): Toxic; Activity (Danio rerio [34]): Toxic
